In ChEMBL document CHEMBL1129647, “Targeting delavirdine/atevirdine resistant HIV-1: identification of (alkylamino)piperidine-containing bis(heteroaryl)piperazines as broad spectrum HIV-1 reverse transcriptase inhibitors” (J Med Chem, 1996):

Columns and labels:
[1] = target: T1, Human immunodeficiency virus type 1 reverse transcriptase (Human immunodeficiency virus 1, UniProt Q72547, P236L)
[2] = Bioavailability at an iv dose of 15.7 mg/Kg and po dose of 31.4 mg/Kg; assay type: ADME, organism-based; details: rat, in vivo, read-out: Bioavailabiility
Outline: (§1)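 Male Sprague-Dawley rats, fasted, dosed iv and po in a crossover design with a 1 week washout between treatments (N = 3). Compound was given as a solution in propylene glycol/water (80/20, v/v) acidified with a molar excess of methanesulfonic acid. Values are the iv clearance and the absolute oral bioavailability.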

[3] = target: T2, Human immunodeficiency virus type 1 reverse transcriptase (Human immunodeficiency virus 1, UniProt Q72547)
[4] = target: T3, Human immunodeficiency virus type 1 reverse transcriptase (Human immunodeficiency virus 1, UniProt Q72547, Y181C)
[5] = Clearance at an iv dose of 15.7 mg/Kg and po dose of 31.4 mg/Kg; assay type: ADME, organism-based; details: rat, in vivo
Outline: as §1

[6] = Bioavailability at an iv dose of 12 mg/Kg and po dose of 23 mg/Kg; assay type: ADME, organism-based; details: rat, in vivo, read-out: Bioavailabiility
Outline: as §1

[7] = Clearance at an iv dose of 12 mg/Kg and po dose of 23 mg/Kg; assay type: ADME, organism-based; details: rat, in vivo
Outline: as §1

[8] = Bioavailability at an iv dose of 15 mg/Kg and po dose of 30.2 mg/Kg; assay type: ADME, organism-based; details: rat, in vivo, read-out: Bioavailabiility
Outline: as §1

[9] = Clearance at an iv dose of 15 mg/Kg and po dose of 30.2 mg/Kg; assay type: ADME, organism-based; details: rat, in vivo
Outline: as §1

[10] = system: Human immunodeficiency virus 1; assay: Concentration required to inhibit P24 production by 90% against L-697661 of HIV-1 IIIB (Y181C); assay type: functional
[11] = Clearance at an iv dose of 15 mg/Kg and po dose of 60 mg/Kg; assay type: ADME, organism-based; details: in vivo
Outline: as §1

[12] = Bioavailability at an iv dose of 15 mg/Kg and po dose of 120 mg/Kg; assay type: ADME, organism-based; details: in vivo, read-out: Bioavailabiility
Outline: as §1

[13] = target: T2, Human immunodeficiency virus type 1 reverse transcriptase; assay: Compound was tested for inhibition of HIV-1 181C cell line using poly(rA)300:oligo(dT)10 as substrate
Outline: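 Kinetic inhibition study on homodimeric recombinant HIV-1 RTs (WT, P236L, Y181C), varying dTTP or poly(rA):(dT)10 template:primer. Base assay: 28 °C, 10 min, pH 8.3 Tris-HCl, 10 mM MgCl2, 60 mM NaCl, 2 mM DTT, 0.05% NP-40, [3H]TTP incorporation. TCA-precipitated product collected on glass fibre filters and counted. Ki values derived.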

[14] = target: T2, Human immunodeficiency virus type 1 reverse transcriptase; assay: Compound was tested for inhibition of HIV-1 WT reverse transcriptase using poly(rA)300:oligo(dT)10 as substrate
[15] = target: T1, Human immunodeficiency virus type 1 reverse transcriptase; assay: Compound was tested for inhibition of HIV-1 P236L reverse transcriptase using dTTP as substrate
[16] = Clearance at an iv dose of 15 mg/Kg and po dose of 240 mg/Kg; assay type: ADME, organism-based; details: in vivo
Outline: as §1

[17] = system: Human immunodeficiency virus 1; assay: Concentration required to inhibit P24 production by 90% against U-90,152 of HIV-1 IIIB (L100I, M230L); assay type: functional
[18] = Clearance at an iv dose of 15 mg/Kg and po dose of 30 mg/Kg; assay type: ADME, organism-based; details: in vivo
Outline: as §1

[19] = target: T3, Human immunodeficiency virus type 1 reverse transcriptase; assay: Compound was tested for inhibition of HIV-1 Y181C reverse transcriptase using dTTP as substrate
[20] = system: Human immunodeficiency virus 1; assay: In vitro inhibition of recombinant HIV-1 IIIB mutant Y181C; assay type: functional, organism-based
[21] = Bioavailability (dose 15 mg/kg i.v. and 30 mg/kg p.o.); assay type: ADME, organism-based; details: eutheria, in vivo, po
Outline: as §1

[22] = system: Human immunodeficiency virus 1; assay: In vitro inhibition of recombinant HIV-1 IIIB mutant P236L; assay type: functional, organism-based
[23] = system: Human immunodeficiency virus 1; assay: In vitro inhibition of recombinant HIV-1 IIIB mutant WT; assay type: functional, organism-based
[24] = system: Human immunodeficiency virus 1; assay: Concentration required to inhibit P24 production by 90% against U-90,152 of HIV-1 MF (P236L); assay type: functional
[25] = target: T1, Human immunodeficiency virus type 1 reverse transcriptase; assay: Compound was tested for inhibition of HIV-1 P236L reverse transcriptase using poly(rA)300:oligo(dT)10 as substrate
[26] = target: T2, Human immunodeficiency virus type 1 reverse transcriptase; assay: Compound was tested for inhibition of HIV-1 WT reverse transcriptase using dTTP as substrate
[27] = Bioavailability at an iv dose of 15 mg/Kg and po dose of 60 mg/Kg; assay type: ADME, organism-based; details: in vivo, read-out: Bioavailabiility
Outline: as §1

[28] = Clearance at an iv dose of 15 mg/Kg and po dose of 120 mg/Kg; assay type: ADME, organism-based; details: in vivo
Outline: as §1

[29] = Bioavailability at an iv dose of 14 mg/Kg and po dose of 15 mg/Kg; assay type: ADME, organism-based; details: rat, in vivo, read-out: Bioavailabiility
Outline: as §1

[30] = Clearance at an iv dose of 14 mg/Kg and po dose of 15 mg/Kg; assay type: ADME, organism-based; details: rat, in vivo
Outline: as §1

Rattus norvegicus = assay: Bioavailability at an iv dose of 14 mg/Kg and po dose of 28 mg/Kg; assay type: ADME, organism-based; details: in vivo
Outline: as §1

[31] = Bioavailability at an iv dose of 16 mg/Kg and po dose of 35 mg/Kg; assay type: ADME, organism-based; details: rat, in vivo, read-out: Bioavailabiility
Outline: as §1

[32] = Clearance at an iv dose of 16 mg/Kg and po dose of 35 mg/Kg; assay type: ADME, organism-based; details: rat, in vivo
Outline: as §1

Work on `CC(C)Nc1cccnc1N(C1CC1)C1CCN(C(=O)c2cc3cc(NS(C)(=O)=O)ccc3[nH]2)CC1` yielded an IC50 [1] of 700 nM, a bioavailability [2] of 1.6% and an IC50 [3] of 230 nM. For the same compound, the IC50 [4] was 940 nM and the clearance [5] was 22.6 mL/min/kg.
In the case of `CCNc1cccnc1N1CCN(C(=O)c2cc3cc(OC)ccc3[nH]2)CC1.CS(=O)(=O)O` [ATEVIRDINE SULPHATE], the bioavailability [6] is reported as 75% and the clearance [7] is reported as 13 mL/min/kg.
For `CC(C)Nc1cccnc1N(C)C1CCN(C(=O)c2cc3cc(NS(C)(=O)=O)ccc3[nH]2)CC1`, the bioavailability [8] was 4.3%, the clearance [9] was 44 mL/min/kg and the IC90 [10] was 1000 nM.
Work on `CCN(c1ncccc1NC(C)(C)C)C1CCN(C(=O)c2cc3cc(NS(C)(=O)=O)ccc3[nH]2)CC1` yielded a clearance [11] of 50 mL/min/kg, a bioavailability [12] of 124% and a Ki [13] of 3.09 µM. For the same compound, the Ki [14] was 1380 nM, the Ki [15] was 1110 nM and the clearance [16] was 50 mL/min/kg. It also gave an IC90 [17] of 80 nM, a clearance [18] of 50 mL/min/kg and a Ki [19] of 1920 nM. For the same compound, the IC50 [20] was 660 nM, the bioavailability [21] was 14% and the IC90 [10] was 30 nM. It also gave an IC50 [22] of 460 nM, an IC50 [23] of 320 nM and an IC90 [24] of 190 nM. For the same compound, the Ki [25] was 1600 nM, the Ki [26] was 1030 nM and the bioavailability [27] was 42%. For the same compound, the clearance [28] was 50 mL/min/kg.
In the case of `CC(C)Nc1cccnc1N1CCN(C(=O)c2cc3cc(NS(C)(=O)=O)ccc3[nH]2)CC1.CS(=O)(=O)O` [DELAVIRDINE MESYLATE], the bioavailability [29] is reported as 64%, the clearance [30] is reported as 13.6 mL/min/kg and the Bioavailabiility (Rattus norvegicus) is reported as 169%.
`CNC(=O)Nc1ccc2[nH]c(C(=O)N3CCC(N(C)c4ncccc4NC(C)C)CC3)cc2c1` showed a bioavailability [31] of 12.3%, an IC50 [3] of 180 nM and an IC50 [4] of 1600 nM. It also gave a clearance [32] of 42 mL/min/kg.
